Sequences and labels used below:
B1: NELF-E aptamer (parent)
chain: CCCAACGACUGCCGAGCGAGAUUACGCUUGAGCGCCCCACUGAGGAUGCCCACGGGCGAUUGGGGCACGG

The variants in the data set derive from B1. Put plainly: HiTS-RAP. Conditions: with NELF-E (Drosophila). The method, boiled down: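 Aptamer DNA templates bearing a T7 promoter and a ter site were sequenced on an Illumina GAIIx flowcell. T7 RNA polymerase then transcribed them in situ, and GST-Tus halted transcription over 30 minutes at 37°C. After a 30-minute room-temperature equilibration with NELF-E-mOrange at 0.064 to 1000 nM in HEPES binding buffer, clusters were imaged, using only the first binding curve. Intensities normalised to sequencing intensity were averaged per sequence and fitted with weighted Hill fits to give Kd, retaining only fits whose variance stayed under 1,000,000.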
For the variant G7U A67G, the Kd turned out to be 7.45 nM.
With A8G A24G, the Kd came out at 6.27 nM.
As for A8G A24U, the figure is 5.52 nM; as for G7U G63A, 19.9 nM.
As for G7U G63U, the figure is 15.8 nM; as for A8U A39U, 28.6 nM.
As for A8U G30A, the figure is 5.46 nM; as for G7C A8G, 5.81 nM.
Take A8U G54A: the Kd is 11.3 nM.
As for A8U G64C, the figure is 7.62 nM; as for A8U G64A, 8.34 nM.
On to A8U G64U, for which the Kd came to 9.52 nM.
The result for A8U C50U reads 10.4 nM; that for A8U C12U, 5.4 nM.
On to A8U C12G, for which the Kd was 6.15 nM.
The result for C9G C13A reads 7.19 nM.
The result for C9G C13G reads 5.48 nM; that for A8G C25U, 5.14 nM; that for A8C C9G, 7.53 nM.
The result for A8U U61A reads 29.9 nM; that for A8U U61C, 71.4 nM; that for G7U G26A, 5.82 nM.
As for G7U G26U, the Kd is 6.93 nM.
As for A8U C66U, the figure is 5.31 nM.
As for A8G G55U, the figure is 7.12 nM.
Regarding A8G G55A, the Kd worked out at 10 nM.
As for A8G C33U, the figure is 5.16 nM.
As for A8G G34A, the figure is 4.84 nM.
The result for A8U G56A reads 16.7 nM; that for A8U G56U, 6.41 nM; that for A8G A15G, 6.29 nM.
Turning to A8G A15U, the Kd turned out to be 5.54 nM.
As for G7U A39U, the figure is 26.9 nM; as for G7U A39G, 11.4 nM; as for A8U U29A, 4.61 nM.
A8U U29C: the Kd turned out to be 6.56 nM.
The result for A8U U29G reads 5.87 nM; that for A8G G30A, 4.89 nM.
As for A8G G30U, the figure is 4.7 nM; as for A8C U29G, 8.24 nM.
With G7U A59U, the Kd was found to be 18.3 nM.
As for G7U A59G, the figure is 67.6 nM; as for A8G A67U, 6.63 nM.
As for A8G A67G, the figure is 6.62 nM; as for A8U A67G, 5.61 nM.
As for A8U A67U, the figure is 7.42 nM; as for A8G G54A, 14.6 nM.
In the case of A8G U28A, the equilibrium dissociation constant (Kd) was determined as 4.13 nM.
In the case of A8G U28G, the Kd is 6.24 nM.
As for A8G U28C, the figure is 7.19 nM; as for G7U U47G, 7.97 nM.
As for G7U U47A, the figure is 12.9 nM; as for G7U C33G, 5.51 nM; as for G7U C33U, 6.35 nM.
As for A8U U47A, the figure is 15.7 nM.
As to A8U U47G, the Kd came out at 5.6 nM.
Turning to G7U, the Kd stood at 5.55 nM.
As for G7C, the figure is 6.43 nM; as for A8G U23G, 5.8 nM; as for A8G U23C, 4.62 nM.
The result for G7U U23C reads 4.06 nM; that for G7U U23G, 6.08 nM; that for G7U C36U, 7.87 nM.
The result for G7U U22A reads 6.43 nM; that for G7U U22C, 5.8 nM; that for G7U U22G, 6.14 nM.
As for G7U C40U, the Kd was determined as 80.4 nM.
As for A8U C9G, the Kd amounted to 6.03 nM.
The result for A8U C9U reads 6.55 nM.
As for A8U G34A, the Kd amounted to 6.21 nM.
The result for G7U C57U reads 6.23 nM.
The result for C9A reads 5.07 nM; that for C9G, 5.17 nM; that for A8U C38U, 8.93 nM.
The result for A8G U22G reads 5.75 nM; that for A8G U22C, 5.08 nM; that for A8G U10C, 5.52 nM.
Regarding A8G U10A, the Kd was found to be 5.37 nM.
The result for A8G U10G reads 5.44 nM.
As for C9G A39U, the figure is 29.8 nM.
Regarding C9G A39G, the Kd amounted to 9.62 nM.
For the variant C9G A21U, the Kd was found to be 6.36 nM.
As for C9G A21G, the figure is 6.86 nM; as for A8U C25U, 6.08 nM; as for A8U C25G, 6.83 nM.
As for A8C U23G, the figure is 7.61 nM; as for A8U C13G, 6.33 nM; as for A8U C13A, 7.3 nM.
As for A8U C13U, the figure is 4.96 nM; as for A8G G16A, 5.75 nM; as for A8G G16U, 6.76 nM.
For A8G A46G, the Kd was 17.8 nM.
As for A8U C53U, the figure is 3.63 nM; as for A8U G11A, 6.46 nM.
As for A8U G11U, the figure is 6.61 nM; as for G7U G56U, 7.83 nM; as for G7U G56A, 9.43 nM.
As to C9G A43U, the Kd stood at 80.5 nM.
As for C9G A43G, the figure is 30.4 nM; as for A8U U28G, 7.11 nM; as for A8U U28C, 8.73 nM.
As for A8U U28A, the figure is 5.05 nM; as for A8G G48A, 11.7 nM.
The result for G7U C17G reads 6.28 nM; that for G7U C17U, 6.16 nM; that for A8U A24G, 6.05 nM.
Regarding A8G G56U, the Kd stood at 6.49 nM.
The result for A8G G56A reads 10 nM; that for A8G G42A, 44.1 nM; that for A8G G18A, 6.78 nM.
On to A8G G18U, for which the Kd worked out at 7.18 nM.
The result for A8G G14U reads 7.09 nM; that for A8G G14A, 6.2 nM; that for G7U A24U, 6.81 nM.
Regarding G7U A24G, the Kd was found to be 6.71 nM.
As for A8G G65A, the figure is 5.32 nM; as for A8G G65U, 8.03 nM; as for G7U A43U, 84.5 nM.
As for G7U A43G, the figure is 58 nM; as for A8G C66U, 5.01 nM.
As for G7U C25U, the figure is 5.7 nM; as for G7U C25G, 5.61 nM.
Take G7U G14U: the Kd was 6.73 nM.
As for G7U G14A, the figure is 6.59 nM; as for A8U G20U, 6.62 nM; as for A8U G16A, 6.74 nM.
The result for A8U G16U reads 7.54 nM; that for G7U G54A, 15.7 nM.
As for G7U G54U, the figure is 5.44 nM; as for G7C U10G, 6.28 nM.
Take A8U A19G: the Kd came out at 6.26 nM.
As for A8U A19U, the figure is 6.78 nM.
Consider C9G A19G, for which the Kd was 5.58 nM.
The result for C9G A19U reads 7.14 nM.
As to G7U G42U, the Kd was 17.4 nM.
The result for G7U G42A reads 59 nM; that for A8U G14A, 7.4 nM.
As for A8U G14U, the figure is 6.76 nM.
As for G7U G20A, the figure is 7.33 nM; as for G7U G20U, 7.06 nM; as for G7U A21G, 6.51 nM.
As for G7U A21U, the Kd is 5.79 nM.
The result for G7U C38U reads 8.98 nM; that for A8U C36U, 8.33 nM; that for G7U G55A, 7.6 nM.
The result for G7U G55U reads 6.97 nM.
The result for A8G A43G reads 23.7 nM; that for A8G A43U, 63.6 nM.
In the case of A8U A59G, the Kd amounted to 47.2 nM.
The result for G7U C13A reads 6.82 nM; that for G7U C13G, 5.83 nM.
As for G7U C13U, the figure is 5.75 nM; as for C9G A31U, 7.5 nM.
The result for C9G A31G reads 8.03 nM.
On to G7U U61A, for which the Kd came out at 39.5 nM.
As for G7U U61C, the figure is 79 nM; as for G7U U60C, 10.9 nM; as for A8U A21G, 6.05 nM.
Regarding A8U A21U, the Kd worked out at 7.37 nM.
The result for A8C U22G reads 7.46 nM.
As for A8G U47A, the figure is 10.9 nM.
The result for A8G U47G reads 7.16 nM; that for C9G A15U, 7.39 nM; that for C9G A15G, 6.64 nM.
Take A8C U10G: the Kd came to 6.49 nM.
For the variant A8U G65U, the Kd is 8.03 nM.
Consider A8U G65A, for which the Kd amounted to 5.1 nM.

Usually Kd stands for the free concentration of one partner at which half of the binding sites on the other are occupied at equilibrium, for simple one-to-one binding.

(Values after the RNAGym collection of RNA variant scans (doi:10.1038/nmeth.2970).)
